Measurements taken from article PMC4409786 (Cancer discovery, 2014).
Structures can show the parent of a compound that is named as a salt. Values belong to the compound of their own block, whether it stands above or below them.

Columns and labels:
DU145^TMPRSS2 cells = assay: Matrigel invasion assay, HGF-promoted; assay type: cell-based; details: DU145^TMPRSS2, p<0.01
Summary of the method: (§1)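 TMPRSS2 coding sequence is cloned and transfected into DU145 or PC3 cells, and stable lines are selected with antibiotic; vector-transfected cells are the controls. Invasion through Matrigel is measured with a commercial 96-well invasion kit, under standard culture (serum) conditions or with added HGF, alongside serum-free medium.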

trypsin = assay: Trypsin inhibition; assay type: biochemical; details: read-out: IC50 for trypsin
LNCaP cells [1] = assay: In vitro cell toxicity, LNCaP; assay type: cell-based; details: 48-hour, 0μM to 250μM
hepsin = hepsin (Homo sapiens, UniProt P05981); assay: Hepsin protease inhibition with optimal peptide substrate; assay type: biochemical
Summary of the method: (§2)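 Each enzyme is assayed with its optimal peptide substrate, and substrate concentrations are determined after 30 minutes.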

matriptase = target: T1, matriptase (Homo sapiens, UniProt Q9Y5Y6); assay: Matriptase protease inhibition with optimal peptide substrate; assay type: biochemical
T1 sequence (Q9Y5Y6 1-855): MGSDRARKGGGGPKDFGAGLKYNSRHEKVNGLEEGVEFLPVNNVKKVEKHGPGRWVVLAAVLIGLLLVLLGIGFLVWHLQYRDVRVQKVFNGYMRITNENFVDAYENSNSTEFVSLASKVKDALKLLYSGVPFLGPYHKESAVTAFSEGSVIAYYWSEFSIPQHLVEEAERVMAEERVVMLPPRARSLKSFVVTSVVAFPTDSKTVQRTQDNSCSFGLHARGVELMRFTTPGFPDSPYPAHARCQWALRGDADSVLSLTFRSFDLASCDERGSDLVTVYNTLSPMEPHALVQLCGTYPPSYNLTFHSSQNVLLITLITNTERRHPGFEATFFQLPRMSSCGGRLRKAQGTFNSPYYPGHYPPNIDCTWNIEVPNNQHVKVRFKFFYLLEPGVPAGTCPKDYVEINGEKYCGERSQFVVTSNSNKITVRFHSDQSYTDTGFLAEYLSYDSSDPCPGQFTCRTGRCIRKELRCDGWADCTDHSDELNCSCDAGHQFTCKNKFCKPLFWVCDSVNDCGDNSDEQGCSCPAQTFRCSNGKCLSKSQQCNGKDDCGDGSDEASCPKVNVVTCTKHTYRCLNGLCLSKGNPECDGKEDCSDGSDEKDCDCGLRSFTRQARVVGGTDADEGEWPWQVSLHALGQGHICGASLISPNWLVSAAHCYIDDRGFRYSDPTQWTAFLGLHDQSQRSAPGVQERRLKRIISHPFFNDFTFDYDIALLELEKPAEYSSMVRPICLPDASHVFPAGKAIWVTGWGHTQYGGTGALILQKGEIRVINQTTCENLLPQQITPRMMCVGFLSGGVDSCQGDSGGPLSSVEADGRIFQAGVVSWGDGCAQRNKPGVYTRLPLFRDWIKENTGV
Summary of the method: as §2

TRAMP mice = assay: In vivo treatment of TRAMP mice: primary tumor and spontaneous metastasis; design: species or system mouse; details: 30mg/kg intraperitoneal three times per week, p=0.04 versus vehicle
thrombin = thrombin (Homo sapiens, UniProt P00734); assay: Thrombin inhibition; assay type: biochemical
DU145 cells [2] = assay: In vitro cell toxicity, DU145; assay type: cell-based; details: DU145, 48-hour, 0μM to 250μM
PC3 cells = assay: In vitro cell toxicity, PC3; assay type: cell-based; details: PC3, 48-hour, 0μM to 250μM
PC-3^TMPRSS2 cells = assay: Matrigel invasion assay, HGF-promoted; assay type: cell-based; details: PC-3^TMPRSS2, p<0.01
Summary of the method: as §1

HepG2 cells = assay: In vitro cell toxicity, HepG2; assay type: cell-based; details: HepG2, 48-hour, 0μM to 250μM
LNCaP cells [3] = assay: HGF-induced invasion assay; assay type: cell-based; details: natively express TMPRSS2, p<0.01
Summary of the method: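 Invasion through basement-membrane matrix, measured with a commercial 96-well invasion kit. LNCaP cells are exposed to exogenous paracrine-acting HGF and compared with serum-free medium.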

C4-2B cells = assay: HGF-induced invasion assay; assay type: cell-based; details: natively express TMPRSS2, p<0.01
DU145 cells [4] = assay: DU145 invasion with prostate fibroblast conditioned medium and TMPRSS2; assay type: cell-based
prostate bone metastasis = details: human clinical trials ref 42; cited from earlier work

Sequence of hepsin (P05981 whole entry): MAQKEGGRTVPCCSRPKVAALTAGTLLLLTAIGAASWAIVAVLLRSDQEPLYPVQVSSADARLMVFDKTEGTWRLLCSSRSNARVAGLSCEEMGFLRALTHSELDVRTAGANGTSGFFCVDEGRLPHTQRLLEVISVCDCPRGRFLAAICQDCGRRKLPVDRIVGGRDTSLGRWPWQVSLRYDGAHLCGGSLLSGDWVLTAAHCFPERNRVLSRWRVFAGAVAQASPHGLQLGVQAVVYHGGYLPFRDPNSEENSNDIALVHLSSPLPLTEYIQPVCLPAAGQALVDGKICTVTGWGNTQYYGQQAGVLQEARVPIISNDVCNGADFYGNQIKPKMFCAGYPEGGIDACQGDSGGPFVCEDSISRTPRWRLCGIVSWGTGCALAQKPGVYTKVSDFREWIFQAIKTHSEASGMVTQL

IC50 (trypsin): > 100 µM
IC50 (hepsin): 35 µM
IC50 (matriptase): 58 µM
IC50 (thrombin): > 100 µM
SMILES: CN(Cc1cc(Br)cc(Br)c1N)C1CCCCC1 [BHH, bromhexine hydrochloride]
migration and invasion phenotypes promoted by HGF (DU145^TMPRSS2 cells): significantly reduced
toxicity (LNCaP cells [1]): No significant toxicity
incidence of distant metastasis to lung and liver sites (TRAMP mice): 20%
toxicity (DU145 cells [2]): No significant toxicity
toxicity (PC3 cells): No significant toxicity
migration and invasion phenotypes promoted by HGF (PC-3^TMPRSS2 cells): significantly reduced
toxicity (HepG2 cells): No significant toxicity
HGF-induced invasion (LNCaP cells [3]): significantly attenuated
HGF-induced invasion (C4-2B cells): significantly attenuated

SMILES: Cc1[nH]c(/C=C2\C(=O)Nc3ccc(S(=O)(=O)N(C)c4cccc(Cl)c4)cc32)c(C)c1C(=O)N1CCN(C)CC1 [SU11274]
increase of cellular invasion by fibroblast conditioned medium and TMPRSS2 (DU145 cells [4]): abolished

SMILES: COc1cc2nccc(Oc3ccc(NC(=O)C4(C(=O)Nc5ccc(F)cc5)CC4)cc3)c2cc1OC [cabozantinib]
prostate bone metastasis response (prostate bone metastasis): Striking regressions
